Source: ChEMBL document CHEMBL5576116, “Structural modification of the propyl linker of cjoc42 in combination with sulfonate ester and triazole replacements for enhanced gankyrin binding and anti-proliferative activity” (Bioorg Med Chem, 2024)
pIC50: −log10 of the molar value. Activity calls are given as the source filed them. The calls are words filed in the database; no cut-off is given here.

Tests used:
[1] = test system: HuH-6; assay: Antiproliferative activity against human HuH-6 cells incubated for 72 hrs by MTT assay; assay type: functional, cell-based; details: HuH-6, 72 h
In short: (§1)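 Cells kept in DMEM with 10% FBS and 1% penicillin/streptomycin, seeded at 2.5 x 10^4 cells/well and left 24 h before drug. Exposed to increasing compound concentrations for 72 h at 37 °C, 5% CO2. MTT dye (5.4 mg/mL) added for 3 h at 37 °C, formazan dissolved in DMSO, A570 read. 6–8 replicates per treatment; IC50 from dose–response curves.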

[2] = test system: HuH-6; assay: Upregulation of Rb protein level in human HuH-6 cells at 0.82 to 3.3 uM incubated for 48 hrs by Western blotting analysis; assay type: functional, cell-based; details: dose 0.82-3.3 µM
In short: (§2)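 HuH6 cells in 10 cm dishes exposed to varying compound concentrations or vehicle (0.25% DMSO final) for 48 h. Harvested in cold PBS, lysed in RIPA plus protease/phosphatase inhibitors for 60 min on ice. 15 μg protein on reducing SDS-PAGE, transferred to PVDF, immunoblotted for p53, Rb and gankyrin with cyclophilin as reference; ECL detection. Run in duplicate.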

[3] = test system: HuH-6; assay: Induction of cell cycle arrest in human HuH-6 cells assessed as accumulation of cells at […] phase at 3.3 uM incubated for 72 hrs PI/RNAase staining based flow cytometry analysis; assay type: functional
In short: (§3)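 HuH6 cells treated 72 h with compound or vehicle (0.25% DMSO final), harvested in cold PBS, normalized, fixed in 70% ethanol at −20 °C overnight. Pellet stained with PI/RNase for 30 min at 37 °C, then analyzed by flow and imaging cytometry. Mean ± SD, n = 3; one-way ANOVA, P < 0.05 significant.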

[4] = test system: HuH-6; assay: Upregulation of p53 protein level in human HuH-6 cells at 0.82 to 3.3 uM incubated for 48 hrs by Western blotting analysis; assay type: functional, cell-based; details: dose 0.82-3.3 µM; in short: as §2
[5] = test system: HuH-6; assay: Induction of cell cycle arrest in human HuH-6 cells assessed as decrease in S phase cells at 3.3 uM incubated for 72 hrs PI/RNAase staining based flow cytometry analysis; assay type: functional; in short: as §3
[6] = test system: Huh-7; assay: Antiproliferative activity against human HuH-7 cells incubated for 72 hrs by MTT assay; assay type: functional, cell-based; details: Huh-7, 72 h; in short: as §1
[7] = test system: HepG2; assay: Antiproliferative activity against human HepG2 cells incubated for 72 hrs by MTT assay; assay type: functional, cell-based; details: HepG2, 72 h
[8] = Cytotoxicity against HEK293 cells; assay type: toxicity, cell-based; details: human; in short: as §1
[9] = test system: HuH-6; assay: Effect on gankyrin protein level in human HuH-6 cells at 0.82 to 3.3 uM incubated for 48 hrs by Western blotting analysis; assay type: functional, cell-based; details: dose 0.82-3.3 µM; in short: as §2
[10] = test system: Hep 3B2; assay: Antiproliferative activity against human Hep3B cells incubated for 72 hrs by MTT assay; assay type: functional, cell-based
[11] = biological target: T1, 26S proteasome non-ATPase regulatory subunit 10 (Homo sapiens) (UniProt O75832); assay: Binding affinity to gankyrin in human HuH-6 cells assessed as thermal stability incubated for 5 hrs by CETSA; assay type: cell-based
T1 sequence (whole entry): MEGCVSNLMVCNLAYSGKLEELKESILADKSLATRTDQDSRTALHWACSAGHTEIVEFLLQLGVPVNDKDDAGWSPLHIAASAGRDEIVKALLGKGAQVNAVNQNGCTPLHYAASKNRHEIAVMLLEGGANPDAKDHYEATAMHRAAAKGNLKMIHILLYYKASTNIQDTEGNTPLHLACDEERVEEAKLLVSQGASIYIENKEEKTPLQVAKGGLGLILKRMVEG
In short: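 HuH6 cells treated for 5 h with compound or vehicle, 0.25% DMSO final. Harvested cells split into six aliquots heated at 50, 53, 56, 59, 62 or 65 °C. Lysed in RIPA with protease/phosphatase inhibitors, 60 min on ice. 15 μg protein run on reducing SDS-PAGE, blotted to PVDF, probed for gankyrin with β-actin reference, ECL detection. Melt curve mean ± SD, n = 3.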

Compound	pIC50 [1]	other results
Cc1ccc(CNC(=O)NS(=O)(=O)c2ccc(C)cc2)cc1	< 4.30	–
COC(=O)c1ccc(NC(=O)CCC(=O)Nc2ccc(C(=O)OC)cc2)cc1	5.48	Activity [2]: Active; Activity [3]: Active; Activity [4]: Active; Activity [5]: Active; pIC50 [6]: < 4.30; pIC50 [7]: 4.62; pIC50 [8]: < 4.30; Activity [9]: inactive; pIC50 [10]: < 4.30; Activity [11]: Active
COC(=O)c1ccc(NC(=O)CCCCC(=O)Nc2ccc(C)cc2)cc1	< 4.30	–
O=C(NCCCCNC(=O)c1ccc(C(F)(F)F)cc1)c1ccc(-c2ccccc2)cc1	< 4.30	–
COc1ccc(CNC(=O)Nc2ccc(C)cc2)cc1	< 4.30	–
COC(=O)c1ccc(C(=O)NCCNC(=O)c2ccc(C(=O)OC)cc2)cc1	< 4.30	–
COC(=O)c1ccc(-n2cc(CNC(=O)c3ccc(C)cc3)nn2)cc1	< 4.30	–
COC(=O)c1ccc(-n2cc(CCOS(=O)(=O)c3ccc(C)cc3)nn2)cc1	< 4.30	–
COC(=O)c1ccc(-n2cc(CCCCNC(=O)c3ccc(C)cc3)nn2)cc1	4.71	–
Cc1ccc(C(=O)NCCCCNC(=O)c2ccc(C)cc2)cc1	< 4.30	–
COC(=O)c1ccc(NC(=O)CCCC(=O)Nc2ccc(C(=O)OC)cc2)cc1	4.85	–
COC(=O)c1ccc(C(=O)NCCCNC(=O)c2ccc(-c3ccccc3)cc2)cc1	< 4.30	–
Cc1ccc(NC(=O)CCCC(=O)Nc2ccc(C)cc2)cc1	< 4.30	–
Cc1ccc(C(=O)NCCCNC(=O)c2ccc(C)cc2)cc1	< 4.30	–
COC(=O)c1ccc(-n2cc(CCCOS(=O)(=O)c3ccc(C)cc3)nn2)cc1	< 4.30	–
COC(=O)c1ccc(C(=O)NCCCNC(=O)c2ccc(C)cc2)cc1	< 4.30	–
COc1ccc(CNC(=O)NS(=O)(=O)c2ccc(C)cc2)cc1	< 4.30	–
Cc1ccc(NC(=O)CCC(=O)Nc2ccc(C)cc2)cc1	< 4.30	–
COC(=O)c1ccc(CNC(=O)NS(=O)(=O)c2ccc(C)cc2)cc1	< 4.30	–
COC(=O)c1ccc(-n2cc(CCNC(=O)c3ccc(C)cc3)nn2)cc1	< 4.30	–
COC(=O)c1ccc(NC(=O)Nc2ccc(C)cc2)cc1	4.41	–

Compound	pIC50 [1]	other results
COC(=O)c1ccc(NC(=O)CCCCC(=O)Nc2ccc(C(=O)OC)cc2)cc1	< 4.30	–
Cc1ccc(CNC(=O)Nc2ccc(C)cc2)cc1	< 4.30	–
COC(=O)c1ccc(C(=O)NCCCCNC(=O)c2ccc(C)cc2)cc1	< 4.30	–
COC(=O)c1ccc(-n2cc(CCCCOS(=O)(=O)c3ccc(C)cc3)nn2)cc1	< 4.30	–
COC(=O)c1ccc(C(=O)NCCCNC(=O)c2ccc(C(=O)OC)cc2)cc1	4.70	pIC50 [8]: < 4.30
Cc1ccc(C(=O)NCCCCNC(=O)c2ccc(-c3ccccc3)cc2)cc1	< 4.30	–
Cc1ccc(C(=O)NCCNC(=O)c2ccc(C)cc2)cc1	4.52	–
COC(=O)c1ccc(C(=O)NCCCCNC(=O)c2ccc(C(=O)OC)cc2)cc1	< 4.30	–
COC(=O)c1ccc(NC(=O)CC(=O)Nc2ccc(C(=O)OC)cc2)cc1	< 4.30	–
Cc1ccc(NC(=O)Nc2ccc(C)cc2)cc1	< 4.30	–
Cc1ccc(C(=O)NCCCNC(=O)c2ccc(-c3ccccc3)cc2)cc1	4.69	–
COC(=O)c1ccc(C(=O)NCCNC(=O)c2ccc(C)cc2)cc1	4.51	–
COC(=O)c1ccc(NC(=O)CCC(=O)Nc2ccc(-c3ccccc3)cc2)cc1	< 4.30	–
COC(=O)c1ccc(C(=O)NCCCCNC(=O)c2ccc(-c3ccccc3)cc2)cc1	< 4.30	–
Cc1ccc(NC(=O)CC(=O)Nc2ccc(C)cc2)cc1	< 4.30	–
O=C(NCCCNC(=O)c1ccc(C(F)(F)F)cc1)c1ccc(-c2ccccc2)cc1	< 4.30	–
COC(=O)c1ccc(CNC(=O)Nc2ccc(C)cc2)cc1	< 4.30	–
Cc1ccc(NC(=O)NS(=O)(=O)c2ccc(C)cc2)cc1	< 4.30	–
Cc1ccc(NC(=O)CCCCC(=O)Nc2ccc(C)cc2)cc1	< 4.30	–
COC(=O)c1ccc(NC(=O)NS(=O)(=O)c2ccc(C)cc2)cc1	< 4.30	–
COc1ccc(C(=O)NCCCNC(=O)c2ccc(-c3ccccc3)cc2)cc1	5.62	pIC50 [8]: 5.48
